Data from ChEMBL document CHEMBL1132698, “3-(Piperazinylpropyl)indoles: selective, orally bioavailable h5-HT1D receptor agonists as potential antimigraine agents” (J Med Chem, 1999).

Assays:
[1] = molecular target: T1, 5-hydroxytryptamine receptor 1D (Homo sapiens, UniProt P28221); assay: Relative efficacy in stimulation of [35S]GTP-gamma-S, binding in CHO cells compared to 5-HT; type: functional, cell-based
[2] = molecular target: 5-hydroxytryptamine receptor 1B (Homo sapiens, UniProt P28222); assay: Displacement of [3H]5-HT binding from cloned human 5-hydroxytryptamine 1B receptor stably expressed in CHO cells.; type: cell-based
Chain of 5-hydroxytryptamine receptor 1B (P28222 whole entry): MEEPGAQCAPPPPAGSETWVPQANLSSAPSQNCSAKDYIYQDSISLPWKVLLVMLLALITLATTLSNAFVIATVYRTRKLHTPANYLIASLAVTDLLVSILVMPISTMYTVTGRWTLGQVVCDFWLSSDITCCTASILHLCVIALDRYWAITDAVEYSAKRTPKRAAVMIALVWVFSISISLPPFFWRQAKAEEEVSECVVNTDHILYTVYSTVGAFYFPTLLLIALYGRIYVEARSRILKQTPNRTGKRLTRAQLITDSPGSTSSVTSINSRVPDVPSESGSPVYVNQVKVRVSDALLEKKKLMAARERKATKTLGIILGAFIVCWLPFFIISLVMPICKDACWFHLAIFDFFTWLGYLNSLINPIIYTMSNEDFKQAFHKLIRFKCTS

[3] = molecular target: T1, 5-hydroxytryptamine receptor 1D; assay: Displacement of [3H]5-HT binding to the cloned human 5-hydroxytryptamine 1D receptor stably expressed in CHO cells; type: cell-based
Method in brief: (§1)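 Membranes from CHO cells stably expressing human 5-HT1D receptor were washed, pre-incubated 10 min at 37 °C, then assayed at 0.2 mg protein/mL in 50 mM Tris-HCl pH 7.7 with 4 mM CaCl2, 0.01 mM pargyline and 0.1% ascorbate. […] Filtration and counting followed; IC50 came from nonlinear regression; ≥3 experiments, geometric means.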

[4] = molecular target: T1, 5-hydroxytryptamine receptor 1D; assay: Stimulation of [35S]GTP-gamma-S, binding in CHO cells expressing the human 5-hydroxytryptamine 1D receptor.; type: functional, cell-based
Method in brief: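 Membranes from CHO cells stably expressing human 5-HT1D were used at 40 μg protein/mL in HEPES 20 mM, NaCl 100 mM, MgCl2 10 mM, pargyline, ascorbate, pH 7.4. They were preincubated with 100 μM GDP plus compound for 20 min at 30 °C, then 15 min on ice. 100 pM [35S]GTPγS was added for 30 min at 30 °C, followed by filtration and counting. EC50 and Emax (relative to 5-HT maximum) came from nonlinear regression.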

[5] = molecular target: T1, 5-hydroxytryptamine receptor 1D; assay: Displacement of [3H]5-HT binding from human 5-hydroxytryptamine 1D receptor expressed in CHO cells; type: cell-based
[6] = molecular target: T1, 5-hydroxytryptamine receptor 1D; assay: Stimulation of [35S]GTP-gamma-S, binding in CHO cells expressing the 5-hydroxytryptamine 1D receptor; type: functional, cell-based
[7] = molecular target: T1, 5-hydroxytryptamine receptor 1D; assay: Displacement of [3H]5-HT from human 5-hydroxytryptamine 1D receptor expressed in CHO cells; type: cell-based; method in brief: as §1

T1 sequence (P28221 whole entry): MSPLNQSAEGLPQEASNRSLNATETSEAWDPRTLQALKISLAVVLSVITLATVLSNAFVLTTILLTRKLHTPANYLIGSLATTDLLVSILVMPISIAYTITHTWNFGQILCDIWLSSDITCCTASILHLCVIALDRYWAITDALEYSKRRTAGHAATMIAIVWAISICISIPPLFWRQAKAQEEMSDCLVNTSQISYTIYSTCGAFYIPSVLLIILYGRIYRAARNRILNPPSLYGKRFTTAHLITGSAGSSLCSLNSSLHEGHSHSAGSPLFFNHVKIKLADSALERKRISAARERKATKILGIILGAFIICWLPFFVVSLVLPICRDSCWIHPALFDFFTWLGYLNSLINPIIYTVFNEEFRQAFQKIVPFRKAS

Fc1ccc(CCN2CCN(CCCc3c[nH]c4ccc(-n5cnnc5)cc34)CC2)cc1 was tested, and the Relative efficacy [1] was 81%.

Compound S=C1CN(CCCc2c[nH]c3ccc(-n4cnnc4)cc23)CCN1Cc1ccccc1 has an IC50 [2] of 18 nM, an IC50 [3] of 0.8 nM and an EC50 [4] of 2.3 nM. The Relative efficacy [1] was 97%.

O=C1CN(CCCc2c[nH]c3ccc(-n4cnnc4)cc23)CCN1Cc1ccccc1 showed an IC50 [2] of 282 nM, an IC50 [3] of 6.6 nM and an EC50 [4] of 7.5 nM. The Relative efficacy [1] was 85%.

With c1c[nH]c(CN2CCN(CCCc3c[nH]c4ccc(-n5cnnc5)cc34)CC2)n1 the IC50 [2] was 36 nM, the IC50 [3] was 1.6 nM and the EC50 [4] was 2 nM. It also gave a Relative efficacy [1] of 68%.

Work on O=C1CN(CCCc2c[nH]c3ccc(-n4cnnc4)cc23)CCN1CCc1ccccc1 yielded an IC50 [2] of 78 nM and an IC50 [3] of 5.2 nM.

For c1cncc(CN2CCN(CCCc3c[nH]c4ccc(-n5cnnc5)cc34)CC2)c1, the IC50 [2] was 22 nM, the IC50 [3] was 0.3 nM and the EC50 [4] was 0.3 nM. It also gave a Relative efficacy [1] of 69%.

Work on Clc1ccc(CN2CCN(CCCc3c[nH]c4ccc(-n5cnnc5)cc34)CC2)cc1 yielded an IC50 [2] of 59 nM, an IC50 [3] of 0.5 nM and an EC50 [4] of 1.2 nM. For the same compound, the Relative efficacy [1] was 63%.

Compound c1cc2[nH]cc(CCCN3CCOCC3)c2cc1-n1cnnc1 has an IC50 [2] of 7.4 nM and an IC50 [3] of 8.8 nM.

Work on Cc1noc(-c2ccc(CCN3CCN(CCCc4c[nH]c5ccc(-n6cnnc6)cc45)CC3)cc2)n1 yielded an IC50 [2] of 46 nM and an IC50 [3] of 6.9 nM.

Work on c1cc2[nH]cc(CCCN3CCNCC3)c2cc1-n1cnnc1 yielded an IC50 [2] of 145 nM and an IC50 [3] of 31 nM.

Compound NC(=O)C(c1ccccc1)N1CCN(CCCc2c[nH]c3ccc(-n4cnnc4)cc23)CC1 (stereo in doubt; 6p) [listing 1 of 2 here] has a Relative efficacy [1] of 77%.

c1ccc(CNC[C@@H]2CCN(CCc3c[nH]c4ccc(-n5cnnc5)cc34)C2)cc1 gave an IC50 [2] of 37 nM, an IC50 [5] of 0.6 nM and a Relative efficacy [1] of 102%.

Compound Fc1cccc(CCN2CCN(CCCc3c[nH]c4ccc(-n5cnnc5)cc34)CC2)c1 has an IC50 [2] of 72 nM, an IC50 [3] of 0.5 nM and an EC50 [4] of 1 nM. For the same compound, the Relative efficacy [1] was 88%.

In the case of CC(=O)Nc1cccc(CN2CCN(CCCc3c[nH]c4ccc(-n5cnnc5)cc34)CC2)c1, the IC50 [2] is reported as 2.4 nM, the IC50 [3] is reported as 0.2 nM and the EC50 [4] is reported as 0.2 nM. It also gave a Relative efficacy [1] of 70%.

Compound CN(C)CCc1c[nH]c2ccc(-n3cnnc3)cc12 has a Relative efficacy [1] of 115%.

For CN1CCN(CCCCc2c[nH]c3ccc(-n4cnnc4)cc23)CC1, the IC50 [2] was 5100 nM and the IC50 [3] was 210 nM.

Compound CC(c1ccccc1)N1CCN(CCCc2c[nH]c3ccc(-n4cnnc4)cc23)CC1 (stereo not drawn) has an IC50 [2] of 13 nM and an IC50 [3] of 1 nM.

CN1CCN(CCCc2c[nH]c3ccc(-n4cnnc4)cc23)CC1 was tested, and the IC50 [2] was 309 nM, the EC50 [6] was 54 nM and the IC50 [3] was 33 nM. It also gave a Relative efficacy [1] of 95%.

Work on c1cncc(CCN2CCN(CCCc3c[nH]c4ccc(-n5cnnc5)cc34)CC2)c1 yielded an IC50 [2] of 93 nM, an IC50 [3] of 4.9 nM and an EC50 [4] of 7.8 nM. For the same compound, the Relative efficacy [1] was 69%.

Work on c1ccc(CN2CCN(CCCc3c[nH]c4ccc(-n5cnnc5)cc34)CC2)nc1 yielded an IC50 [2] of 18 nM, an IC50 [3] of 0.4 nM and an EC50 [4] of 0.3 nM. It also gave a Relative efficacy [1] of 67%.

c1ccc(CCCN2CCN(CCCc3c[nH]c4ccc(-n5cnnc5)cc34)CC2)cc1 was tested, and the IC50 [2] was 85 nM, the IC50 [3] was 4.9 nM and the EC50 [4] was 4 nM. The Relative efficacy [1] was 68%.

In the case of c1cc(CN2CCN(CCCc3c[nH]c4ccc(-n5cnnc5)cc34)CC2)ccn1, the IC50 [2] is reported as 23 nM, the IC50 [3] is reported as 0.6 nM and the EC50 [4] is reported as 1 nM. For the same compound, the Relative efficacy [1] was 66%.

With NC(=O)C(c1ccccc1)N1CCN(CCCc2c[nH]c3ccc(-n4cnnc4)cc23)CC1 (stereo in doubt; 6p) [listing 2 of 2 here] the IC50 [2] was 13 nM, the IC50 [3] was 0.2 nM and the EC50 [4] was 0.2 nM.

In the case of NC(=O)C(c1ccccc1)N1CCN(CCCc2c[nH]c3ccc(-n4cnnc4)cc23)CC1 (stereo in doubt; 6q) [listing 1 of 2 here], the IC50 [2] is reported as 55 nM, the EC50 [6] is reported as 3.8 nM and the IC50 [5] is reported as 2.3 nM.

CN1CCN(CCc2c[nH]c3ccc(-n4cnnc4)cc23)CC1 gave an IC50 [2] of 304 nM, an EC50 [6] of 105 nM and an IC50 [3] of 134 nM. For the same compound, the Relative efficacy [1] was 61%.

Work on c1ccc(N2CCN(CCCc3c[nH]c4ccc(-n5cnnc5)cc34)CC2)cc1 yielded an IC50 [2] of 13 nM and an IC50 [3] of 1.4 nM.

With c1cc(CN2CCN(CCCc3c[nH]c4ccc(-n5cnnc5)cc34)CC2)co1 the IC50 [2] was 27 nM, the EC50 [4] was 0.3 nM and the Relative efficacy [1] was 70%. It also gave an IC50 [7] of 1.1 nM.

Compound OCC(c1ccccc1)N1CCN(CCCc2c[nH]c3ccc(-n4cnnc4)cc23)CC1 (stereo not drawn) has an IC50 [2] of 9.5 nM, an IC50 [3] of 0.7 nM and an EC50 [4] of 0.3 nM. The Relative efficacy [1] was 74%.

c1coc(CN2CCN(CCCc3c[nH]c4ccc(-n5cnnc5)cc34)CC2)c1 gave an IC50 [2] of 18 nM, an IC50 [3] of 0.4 nM and an EC50 [4] of 0.5 nM. The Relative efficacy [1] was 66%.

Fc1ccc(CN2CCN(CCCc3c[nH]c4ccc(-n5cnnc5)cc34)CC2)cc1 showed an IC50 [2] of 20 nM, an IC50 [3] of 0.1 nM and an EC50 [4] of 0.3 nM. It also gave a Relative efficacy [1] of 77%.

In the case of Fc1ccc(CCN2CCN(CCCc3c[nH]c4ccc(-n5cnnc5)cc34)CC2)cc1F, the IC50 [2] is reported as 83 nM, the IC50 [3] is reported as 0.9 nM and the EC50 [4] is reported as 0.7 nM. The Relative efficacy [1] was 91%.

Compound Fc1ccccc1CCN1CCN(CCCc2c[nH]c3ccc(-n4cnnc4)cc23)CC1 has an IC50 [2] of 98 nM, an IC50 [3] of 0.5 nM and an EC50 [4] of 1.4 nM. The Relative efficacy [1] was 80%.

For c1cnc(N2CCN(CCCc3c[nH]c4ccc(-n5cnnc5)cc34)CC2)nc1, the IC50 [2] was 0.5 nM, the IC50 [3] was 0.6 nM and the EC50 [4] was 0.6 nM. For the same compound, the Relative efficacy [1] was 59%.

For NC(=O)C(c1ccccc1)N1CCN(CCCc2c[nH]c3ccc(-n4cnnc4)cc23)CC1 (stereo in doubt; 6q) [listing 2 of 2 here], the Relative efficacy [1] was 61%.

With c1cc2[nH]cc(CCN3CCCC3)c2cc1-n1cnnc1 the Relative efficacy [1] was 120%.

c1ccc(CN2CCN(CCCc3c[nH]c4ccc(-n5cnnc5)cc34)CC2)cc1 gave an IC50 [2] of 11 nM, an IC50 [3] of 0.1 nM and an EC50 [4] of 0.2 nM. It also gave a Relative efficacy [1] of 57%.

In the case of CC(=O)Nc1ccc(CCN2CCN(CCCc3c[nH]c4ccc(-n5cnnc5)cc34)CC2)cc1, the IC50 [2] is reported as 260 nM, the EC50 [4] is reported as 1.8 nM and the Relative efficacy [1] is reported as 85%.

N#Cc1ccc(CN2CCN(CCCc3c[nH]c4ccc(-n5cnnc5)cc34)CC2)cc1 was tested, and the IC50 [2] was 130 nM, the IC50 [3] was 0.7 nM and the EC50 [4] was 1.1 nM. For the same compound, the Relative efficacy [1] was 71%.

Work on CN(C)C(=O)C(c1ccccc1)N1CCN(CCCc2c[nH]c3ccc(-n4cnnc4)cc23)CC1 (stereo not drawn) yielded an IC50 [2] of 102 nM, an IC50 [3] of 1 nM and an EC50 [4] of 0.8 nM. For the same compound, the Relative efficacy [1] was 68%.

For O=C1CN(Cc2ccccc2)CCN1CCCc1c[nH]c2ccc(-n3cnnc3)cc12, the IC50 [2] was 3900 nM and the IC50 [3] was 173 nM.

With CC(=O)Nc1ccc(CN2CCN(CCCc3c[nH]c4ccc(-n5cnnc5)cc34)CC2)cc1 the IC50 [2] was 56 nM, the IC50 [3] was 2.5 nM and the EC50 [4] was 6.1 nM. For the same compound, the Relative efficacy [1] was 78%.

Work on CC(CN1CCN(CCCc2c[nH]c3ccc(-n4cnnc4)cc23)CC1)c1ccccc1 (stereo not drawn) yielded an IC50 [2] of 45 nM, an IC50 [3] of 0.8 nM and an EC50 [4] of 0.3 nM. For the same compound, the Relative efficacy [1] was 94%.

In the case of CNCC(c1ccccc1)N1CCN(CCCc2c[nH]c3ccc(-n4cnnc4)cc23)CC1 (stereo not drawn), the IC50 [2] is reported as 17 nM, the IC50 [3] is reported as 0.9 nM and the EC50 [4] is reported as 1.7 nM. The Relative efficacy [1] was 103%.

Work on c1ccc(CCN2CCN(CCCc3c[nH]c4ccc(-n5cnnc5)cc34)CC2)cc1 yielded an EC50 [4] of 1.7 nM and a Relative efficacy [1] of 73%.

In the case of FC(F)(F)c1ccc(CN2CCN(CCCc3c[nH]c4ccc(-n5cnnc5)cc34)CC2)cc1, the IC50 [2] is reported as 282 nM, the EC50 [6] is reported as 11 nM and the IC50 [5] is reported as 5.2 nM. The Relative efficacy [1] was 82%.
